From PubChem
CHRM4 PAM: positive allosteric modulators of human muscarinic M4 receptor; P08173; CHO-K1 hM4/Gqi5, Fluo-8 calcium fluorescence, ACh EC20; 0% = ACh EC20, 100% = maximal ACh; 360,000 compounds, 0.4% hits; AID 624126; activation, % at 3 µM;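 active means activation above its plate's cutoff, the mean activation of sample wells plus 3 SD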
TAAR1 antagonist: antagonists of human TAAR1; CHO RD-HGA16 TAAR1, Fluo-8 calcium fluorescence, antagonist; inhibition, % at 3 µM; 360,000 compounds, 1.5% hits; AID 624466;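 active means inhibition above a per-plate cutoff, the mean inhibition of test compounds on that plate plus 3 SD, cut at about 49% in these data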
Target sequence (Q96RJ0 whole entry, looked up): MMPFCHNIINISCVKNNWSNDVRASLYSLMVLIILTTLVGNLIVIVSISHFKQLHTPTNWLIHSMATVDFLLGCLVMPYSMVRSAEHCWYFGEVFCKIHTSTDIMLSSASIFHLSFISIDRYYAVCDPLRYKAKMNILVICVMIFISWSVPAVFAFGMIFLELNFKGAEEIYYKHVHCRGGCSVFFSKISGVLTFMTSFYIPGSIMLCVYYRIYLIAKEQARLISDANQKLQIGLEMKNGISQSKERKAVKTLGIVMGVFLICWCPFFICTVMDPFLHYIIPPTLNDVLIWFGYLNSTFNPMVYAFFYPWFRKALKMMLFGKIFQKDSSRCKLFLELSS
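Test system – hTAAR1-expressing CHO RD-HGA16 cells, Gα16-coupled · Also added – β-PEA at EC80 concentration, post-compound challenge · Compound – 3 µM, single point · Incubation – dye loading 75 min at 37 °C, then 30 min room temperature · Measured by – Fluo-8 intracellular calcium dye fluorescence, real-time kinetic reads · Benchmarks – vehicle and agonist controls · Replicates – singlicate, one well per test compound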
CHRM4 antagonist: blocks acetylcholine activation of human M4 receptor; P08173; CHO-hM4 cells, ACh EC80, Fluo-8 calcium fluorescence; inhibition, % at 3 µM; 360,000 compounds, 0.73% hits;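 active means inhibition above its plate's cutoff, the mean inhibition of sample wells plus 3 SD, cut at about 27% in these data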
TAAR1 ag: agonists of human TAAR1. CHO RD-HGA16 TAAR1, Fluo-8 calcium fluorescence; vehicle wells 0%, saturating PEA agonist 100%. activation, % at 3 µM. 360,000 compounds, 0.99% hits. AID 624467;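 active means activation above the mean activation of all test compounds in the run plus 3 SD, cut at about 38% in these data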
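Assay system – CHO-derived RD-HGA16 cells with stable Gα16 and human TAAR1 · Compound dosing – one-point dosing at 3 µM (nominal) · Incubation – 17-24 h seeding, 75 min 37 °C dye, 30 min RT · Measured by – kinetic Fluo-8 calcium fluorescence · Control set – DMSO vehicle as 0%, PEA at EC100 as 100% · Repeats – single well for each compound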
M4 ag: CHRM4 agonism in calcium assay. activation, % at 3 µM. P08173. CHO-K1 hM4/Gqi5, Fluo-8 calcium fluorescence; vehicle 0%, full acetylcholine response 100%. 360,000 compounds, 0.14% hits. AID 624127;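 active means activation above the run mean over all test wells plus 3 SD, cut at about 32% in these data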;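 further: peak over basal fluorescence ratio per well then scaled between controls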
A number is an active result; - = inactive; . = no result given. Sampled rows, rich in hits. Any-hit rate of the full collection: about 3%.

SMILES	CHRM4 PAM	TAAR1 antagonist	CHRM4 antagonist	TAAR1 ag	M4 ag
C=CC[C@@H](CC(=O)N(CCO)Cc1ccccc1)C(=O)N[C@H](COC(=O)[C@@H](CC=C)Cc1ccc(F)cc1)Cc1c[nH]c2ccccc12	-	58.7	-	-	-
CC(NC(=O)c1ccc(Cl)c(S(=O)(=O)NC2CC2)c1)c1ccco1 (configuration not stated)	-	-	-	-	-
CC(C)C(c1nnnn1Cc1ccco1)N1CCN(c2nc3ccccc3s2)CC1 (configuration not stated)	-	54.6	-	-	-
Cc1ccc2nc(CN(C)C(=O)[C@H]3O[C@@H](n4cnc(C(N)=O)n4)[C@H](O)[C@@H]3O)[nH]c2c1	.	-	.	-	.
O=C(O)c1cccc(Cn2c(Cl)c(/C=N/NC(=O)c3ccccc3)sc2=O)c1	-	-	-	-	-
Cc1ccc(NC(=O)COC(=O)Cc2c[nH]c3ccccc23)cc1	-	-	-	-	-
CCCCc1ccc(S(=O)(=O)NC(=O)C2(C)CCN2C(=O)CC2CC2)cc1 (configuration not stated)	-	-	-	-	-
CCOC(=O)c1csc(NC(=O)CSc2nnnn2-c2ccc(OCC)cc2)n1	-	-	-	40	-
COC(=O)c1ccc(CN2CCC(Oc3cccc(C(=O)N4CCCC4)c3)CC2)cc1	-	-	95	-	-
CCCCOC(=O)C1CN(c2ccccc2)N=C1C(=O)OCC (configuration not stated)	20	-	-	-	-
COc1ccc(C2=NS(=O)(=O)N(C)C(C(=O)N3CCC(C(N)=O)CC3)=C2)cc1	-	-	33.9	-	-
CCCn1c(NC(=O)c2ccco2)nc2ccccc21	-	-	-	-	-
Cc1ccc2nc(N(CCCN(C)C)C(=O)c3ccc4c(c3)CCCC4)sc2c1	-	-	-	38.0	-
CC(C)(O)C#Cc1ccc(CN2CCN(C3CCCC3)C(CCO)C2)cc1 (configuration not stated)	-	-	28	-	-
CCn1cc(CNC(=O)C2CCC(=O)N(Cc3ccccc3F)C2)cn1 (configuration not stated)	-	-	-	-	-
COC(=O)c1cc2c(ccn2-c2ccc(F)cc2)n1CC(C)C	16.6	-	-	43.6	-
CCN(c1cccc(C(F)(F)F)c1)S(=O)(=O)c1ccc2c(c1)CCN2C(=O)C1CC1	-	60.9	-	-	-
COc1cc(-c2cc(C(=O)Nc3ccccc3N3CCOCC3)c3ccccc3n2)cc(OC)c1OC	-	-	-	-	-
O=C(Oc1ccc2c(c1)OCO2)c1ccc(Br)c(S(=O)(=O)N2CCOCC2)c1	-	51	-	-	-
Cc1cccc(C)c1NC(=O)NS(=O)(=O)c1ccccc1	-	-	-	-	-
C#CCOCCOCCOCCNc1nc(N2CCN(C(=O)CCCCCCCCCCNC(=O)Cn3cc(CCCCCN)nn3)CC2)nc(N2CCN(C(=O)CCCCCCCCCCNC(=O)[C@H]([C@@H](C)CC)n3cc(CCCCN=C(N)N)nn3)CC2)n1	-	.	41	.	-
C[C@H](CO)N1C[C@H](C)[C@@H](CN(C)S(=O)(=O)c2ccc(C#N)cc2)OCc2cn(nn2)CCCC1=O	-	-	-	-	-
CCc1cc2c(NCc3ccccc3)nc(C)nc2s1	-	-	-	-	-
Cc1cccc(OCc2nnc(SCC(=O)Nc3ccc(C)c(C)c3)o2)c1	-	54	-	-	-
COc1ccc(C2=NOC(Cn3nc(C(=O)NCc4cccc(C(F)(F)F)c4)cc3-c3ccccc3)C2)cc1 (configuration not stated)	-	54.8	-	-	-
SMILES	CHRM4 PAM	TAAR1 antagonist	CHRM4 antagonist	TAAR1 ag	M4 ag
CCc1ccc2nc(N(CCCN(C)C)C(=O)c3ccc(S(=O)(=O)N(C)C4CCCCC4)cc3)sc2c1	-	51.0	-	38.6	-
CCc1nnc(NC(=O)CCC(=O)N2CCN(CCc3ccccc3)CC2)s1	-	-	-	-	-
COC(=O)c1cc2c(ccn2-c2ccc(F)cc2)n1C(C)C	-	-	-	39.2	-
COc1ccc(C2=NOC(Cn3nc(C(=O)NCc4ccc(C)cc4)cc3-c3ccccc3)C2)cc1 (configuration not stated)	-	57.8	-	-	-
CN(C)Cc1cc(C(F)(F)F)ccc1C(O)(c1ccccc1)c1ccccc1	-	-	57.3	-	-
Cc1cccn2c(CNC3CCCc4ccccc43)c(C(=O)N3CCOCC3)nc12 (configuration not stated)	-	-	-	-	-
COC(=O)C1=C(C)N(Cc2ccc(C(F)(F)F)cc2)C(=NCc2ccc(C(F)(F)F)cc2)NC1c1cccc(C(F)(F)F)c1 (configuration not stated)	.	-	.	-	.
CCCCSc1ccc2nc(-c3ccc(C#N)cc3)cn2c1	-	50.5	-	-	-
COc1ccc(-c2cc(-c3nnc(COC(=O)CC4CCCC4)o3)c3ccccc3n2)cc1OC	-	-	-	-	-
COc1ccccc1NC(=O)CSc1nnc2ccccn12	-	-	-	-	-
CCC1CCCCN1S(=O)(=O)c1ccc(S(=O)(=O)N(Cc2cccs2)C2CC2)cc1 (configuration not stated)	-	-	45.1	-	-
O=Nc1ccc(Cl)cn1	.	-	.	-	.
CC1(C(=O)NS(=O)(=O)C2CC2)CCCN(C(=O)c2ccc(C(F)(F)F)cc2)C1 (configuration not stated)	-	-	-	-	-
O=c1nc2n(c3ccc(Br)cc13)CCS2	-	-	32.9	-	-
Cc1ccc(S(=O)(=O)Nc2ccc3c(c2)CC(=O)N([C@H](C)CO)C[C@@H](C)[C@H](CN(C)S(=O)(=O)c2ccccc2)O3)cc1	-	-	32.6	-	-
CCC(=O)c1ccc(OCC(=O)Nc2nc(C)cs2)cc1	-	-	-	-	-
O=Cc1ccc([B-](F)(F)F)o1	.	-	.	-	.
CC(C)[C@H](NC(=O)C1CCCC1)C(=O)N1CCC[C@H]1C(=O)NCc1ccccc1	.	-	.	-	.
COC(=O)[C@]12C[C@H](CC(=O)NCCCN3CCCC3=O)C(=O)N(Cc3ccccc3)C1=C[C@H](C(C)(C)C)O[C@@H]2C	.	-	.	-	.
O=c1c2cc(F)ccc2sn1-c1ccccc1	-	57.3	-	60.1	-
